≈ marks a conversion by molar mass, not a printed value.

In one assay the test system is Plasmodium falciparum. The experiment in a line: Antimalarial activity against multidrug-resistant Plasmodium falciparum K1 by [3H]hypoxanthine uptake. It counts as functional, organism-based. The essentials:
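Multidrug-resistant P. falciparum K1 tested in vitro by microculture radioisotope technique. IC50 is the concentration giving 50% reduction of parasite growth, measured as [3H]-hypoxanthine uptake, reported in µg/mL.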

Assay [1] can be described thus: Cytotoxicity against human BC1 cells by SRB assay. It counts as functional, cell-based. The essentials: (§1)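 Purified compounds tested for cytotoxicity by a colorimetric method on human epidermoid carcinoma KB, human breast cancer BC-1 and African monkey kidney fibroblast Vero cells. Values are IC50 in µg/mL. Ellipticine served as the standard for KB and BC-1.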
In another assay the test system is Vero. Nature of the assay: Cytotoxicity against african green monkey Vero cells by SRB assay. It counts as cell-based. Conditions: Chlorocebus sabaeus. The essentials: as §1
Background: Sulforhodamine B stains cellular protein and so reports cell mass.

Assay [2] concerns Mycobacterium tuberculosis. Nature of the assay: Antitubercular activity against Mycobacterium tuberculosis H37Ra by microplate Alamar blue assay. The class given is functional. The essentials: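 Growth inhibition of M. tuberculosis H37Ra measured by Microplate Alamar Blue Assay; activity reported as MIC in µg/mL.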
(In general: Resazurin is reduced to fluorescent resorufin, in cell work by metabolically active cells.)

The subject of the next assay is KB. Nature of the assay: Cytotoxicity against human KB cells by SRB assay. It counts as functional, cell-based. The essentials:
as §1

The term IC50 denotes the concentration that inhibits the measured activity by half. `C[C@@H]1CC[C@H]2[C@@H](C)C(=O)O[C@@H]3O[C@@]4(C)CC[C@@H]1[C@]32OO4` [ARTEMISININ] had an IC50 in the assay with Plasmodium falciparum of 0.0011 µg/mL (≈ 0.0039 µM).

As a reminder, the MIC is the smallest concentration in the dilution series that meets the test's criterion for growth inhibition. Consider `C[C@@H]1CC(O)=C2C(=O)c3c(O)ccc(-c4ccc(O)c5c4O[C@@]4(CO)C(=C(O)C[C@@H](C)[C@H]4O)C5=O)c3O[C@]2(CO)[C@@H]1O` [DEACETYLPHOMOXANTHONE A], for which the IC50 in assay [1] was above 20 µg/mL; with Vero it was above 50 µg/mL; in the assay on Plasmodium falciparum it was above 20 µg/mL; in the assay with KB, above 20 µg/mL. In addition, in assay [2], the minimum inhibitory concentration (MIC) was above 200 µg/mL.

For the compound `Cc1c2ccncc2c(C)c2c1[nH]c1ccccc12` [ELLIPTECINE], the IC50 is 0.6 µg/mL (≈ 2.44 µM) in assay [1] and 0.46 µg/mL (≈ 1.87 µM) in the assay with KB.

`NNC(=O)c1ccncc1` [ISONIAZID] showed an MIC in assay [2] of 0.05 µg/mL (≈ 0.365 µM).

As to `NC[C@H]1O[C@H](O[C@H]2[C@H](O)[C@@H](O[C@H]3O[C@H](CO)[C@@H](O)[C@H](N)[C@H]3O)[C@H](N)C[C@@H]2N)[C@H](O)[C@@H](O)[C@@H]1O.O=S(=O)(O)O` [KANAMYCIN SULFATE], the lowest concentration to inhibit growth in assay [2] (MIC) was 2.5 µg/mL.

Consider `CC(=O)OC[C@]12Oc3c(-c4ccc(O)c5c4O[C@@]4(COC(C)=O)C(=C(O)C[C@@H](C)[C@H]4OC(C)=O)C5=O)ccc(O)c3C(=O)C1=C(O)C[C@@H](C)[C@H]2OC(C)=O` [PHOMOXANTHONE A], for which the IC50 came to 0.51 µg/mL (≈ 0.679 µM) in assay [1], 1.4 µg/mL (≈ 1.86 µM) with Vero, 0.11 µg/mL (≈ 0.147 µM) in the assay on Plasmodium falciparum and 0.99 µg/mL (≈ 1.32 µM) in the assay with KB. This compound had an MIC in assay [2] of 0.5 µg/mL (≈ 0.666 µM).

For the compound `CC(=O)OC[C@]12Oc3ccc(-c4ccc(O)c5c4O[C@@]4(COC(C)=O)C(=C(O)C[C@@H](C)[C@H]4OC(C)=O)C5=O)c(O)c3C(=O)C1=C(O)C[C@@H](C)[C@H]2OC(C)=O` [PHOMOXANTHONE B], the IC50 was 0.7 µg/mL (≈ 0.932 µM) in assay [1], 1.8 µg/mL (≈ 2.4 µM) in the assay with Vero, 0.33 µg/mL (≈ 0.44 µM) in the assay with Plasmodium falciparum and 4.1 µg/mL (≈ 5.46 µM) with KB. This compound displayed a minimal inhibitory concentration (MIC) in assay [2] of 6.25 µg/mL (≈ 8.33 µM).

Values taken from ChEMBL document CHEMBL1155742, “Phomoxanthones A and B, novel xanthone dimers from the endophytic fungus Phomopsis species” (J Nat Prod, 2001).
